For data set [1], the target named is T1, Mu-type opioid receptor (Homo sapiens, UniProt P35372). The experiment in a line: Agonist activity at human recombinant MOR expressed in CHO cells at 1 uM by calcium mobilization assay. Type of data set: functional, cell-based.
For data set [2], the target named is Delta-type opioid receptor (Homo sapiens) (UniProt P41143). Description: Agonist activity at human recombinant DOR expressed in CHO cells at 1 uM by calcium mobilization assay. In kind it is functional, cell-based.
Chain of Delta-type opioid receptor (Homo sapiens) (P41143 whole entry): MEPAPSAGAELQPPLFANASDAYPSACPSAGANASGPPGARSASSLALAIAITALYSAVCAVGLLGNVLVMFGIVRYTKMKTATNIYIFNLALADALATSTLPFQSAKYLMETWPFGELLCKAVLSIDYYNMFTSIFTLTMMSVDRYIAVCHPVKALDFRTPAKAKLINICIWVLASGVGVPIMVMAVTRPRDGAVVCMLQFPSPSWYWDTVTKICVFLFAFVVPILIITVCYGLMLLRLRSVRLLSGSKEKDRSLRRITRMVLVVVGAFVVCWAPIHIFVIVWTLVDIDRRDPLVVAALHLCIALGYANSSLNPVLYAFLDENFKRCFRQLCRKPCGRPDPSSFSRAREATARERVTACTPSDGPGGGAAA
For data set [3], the target named is T2, Kappa-type opioid receptor (Homo sapiens, UniProt P41145). The experiment in a line: Agonist activity at human recombinant KOR expressed in CHO cells at 1 uM by calcium mobilization assay. Type of data set: functional, cell-based. (Calcium flux is commonly read through the fluorescence of an indicator in the cells.)
T2 sequence (P41145 whole entry): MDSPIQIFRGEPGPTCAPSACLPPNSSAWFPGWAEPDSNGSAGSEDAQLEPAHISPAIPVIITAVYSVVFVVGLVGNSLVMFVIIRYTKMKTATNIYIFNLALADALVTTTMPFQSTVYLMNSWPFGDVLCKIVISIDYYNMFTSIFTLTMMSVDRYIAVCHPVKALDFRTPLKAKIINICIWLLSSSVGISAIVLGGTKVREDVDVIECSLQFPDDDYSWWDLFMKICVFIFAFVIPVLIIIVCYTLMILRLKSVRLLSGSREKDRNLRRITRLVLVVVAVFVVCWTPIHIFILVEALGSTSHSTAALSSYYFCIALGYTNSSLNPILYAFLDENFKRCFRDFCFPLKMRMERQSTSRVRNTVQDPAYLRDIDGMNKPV
The nature of data set [4]: Retention time of compound by RP-HPLC analysis. In kind it is physicochemical. Summed up:
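Solvent A was 0.1% TFA in water and B was 80% acetonitrile with 0.1% TFA. Linear gradient of 0–100% B over 50 min at 1 ml/min.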

For data set [5], the target named is Mu-type opioid receptor (Rattus norvegicus, UniProt P33535). The experiment in a line: Displacement of [3H]DAMGO from MOR in Wistar rat brain homogenate by scintillation counting analysis. Type of data set: tissue-based. Summed up: (§1)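 Competitive radioligand displacement in brain homogenates from adult male Wistar rats: [3H]DAMGO for MOR, [3H][Ile5,6]deltorphin-2 for DOR. IC50 read from logarithmic dose–displacement curves and converted to Ki. Three independent experiments, each in duplicate.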
Chain of Mu-type opioid receptor (Rattus norvegicus, UniProt P33535) (P33535 whole entry): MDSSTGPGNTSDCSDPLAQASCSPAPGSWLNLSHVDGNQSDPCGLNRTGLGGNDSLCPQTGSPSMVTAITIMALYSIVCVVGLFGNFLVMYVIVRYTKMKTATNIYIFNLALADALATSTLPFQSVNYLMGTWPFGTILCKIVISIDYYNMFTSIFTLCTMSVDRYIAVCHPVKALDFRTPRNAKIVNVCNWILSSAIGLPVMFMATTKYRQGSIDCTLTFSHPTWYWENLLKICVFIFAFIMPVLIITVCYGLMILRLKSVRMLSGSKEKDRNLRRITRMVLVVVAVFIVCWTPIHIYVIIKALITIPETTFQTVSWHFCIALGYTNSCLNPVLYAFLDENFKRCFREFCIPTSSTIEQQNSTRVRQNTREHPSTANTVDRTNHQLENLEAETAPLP

Data set [6] concerns the target Delta-type opioid receptor (Rattus norvegicus, UniProt P33533). Description: Displacement of [3H][Ile5,6]deltorphin-2 from DOR in Wistar rat brain homogenate by scintillation counting analysis. Type of data set: tissue-based. The method in brief: as §1
Data set [7] deals with Kappa-type opioid receptor (Cavia porcellus, UniProt P41144). The experiment in a line: Displacement of [3H]nor-BNI from KOR in Dunkin Hartley guinea pig brain homogenate by scintillation counting analysis. In kind it is tissue-based. The method in brief: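 KOR affinity measured by competitive displacement of [3H]nor-BNI in guinea pig brain membranes. IC50 taken from logarithmic dose–displacement curves and converted to Ki. Three independent experiments run in duplicate.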
Chain of Kappa-type opioid receptor (Cavia porcellus, UniProt P41144) (P41144 whole entry): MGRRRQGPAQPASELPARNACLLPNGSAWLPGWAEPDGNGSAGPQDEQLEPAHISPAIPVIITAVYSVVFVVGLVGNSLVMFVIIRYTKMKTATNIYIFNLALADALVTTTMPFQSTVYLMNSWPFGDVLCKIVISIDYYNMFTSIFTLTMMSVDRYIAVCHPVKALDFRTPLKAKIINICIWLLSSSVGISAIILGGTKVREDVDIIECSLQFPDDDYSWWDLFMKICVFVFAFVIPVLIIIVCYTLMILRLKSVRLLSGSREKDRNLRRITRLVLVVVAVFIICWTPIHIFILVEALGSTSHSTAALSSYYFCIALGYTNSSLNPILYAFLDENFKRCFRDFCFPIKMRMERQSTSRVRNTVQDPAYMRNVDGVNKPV
In general terms: In a radioligand displacement assay an active substance lowers the binding of a labelled ligand.

In data set [8] the target is T1, Mu-type opioid receptor. The experiment in a line: Agonist activity at human recombinant MOR expressed in CHO cells by calcium mobilization assay. In kind it is functional, cell-based.
The target in data set [9] is T2, Kappa-type opioid receptor. Description: Agonist activity at human recombinant KOR expressed in CHO cells by calcium mobilization assay. Type of data set: functional, cell-based. The method in brief:
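CHO cells stably co-expressing human recombinant KOR and the C-terminally modified chimeric G protein Gαqi5. Calcium mobilization read-out. Concentration–response curves fitted with a sigmoidal equation that includes baseline, Emax and Hill coefficient. Potency reported as pEC50, the negative log molar concentration giving 50% of the maximal effect. Efficacy reported as intrinsic activity, the ligand Emax relative to the standard agonist Emax.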

Data set [10] has as its target T2, Kappa-type opioid receptor. Description: Intrinsic activity at human recombinant KOR expressed in CHO cells at 1 uM by calcium mobilization assay relative to dynorphin A. In kind it is functional, cell-based.

The text below walks through data of ChEMBL document CHEMBL3763121, “Synthesis, biological evaluation and structural analysis of novel peripherally active morphiceptin analogs” (Bioorg Med Chem, 2016).

Structures are written as SMILES. The source made the active and inactive calls. The calls are words filed in the database; no cut-off is given here. Where a SMILES comes first, the peptide text is derived from it.

Chain of Delta-type opioid receptor (P33533 whole entry): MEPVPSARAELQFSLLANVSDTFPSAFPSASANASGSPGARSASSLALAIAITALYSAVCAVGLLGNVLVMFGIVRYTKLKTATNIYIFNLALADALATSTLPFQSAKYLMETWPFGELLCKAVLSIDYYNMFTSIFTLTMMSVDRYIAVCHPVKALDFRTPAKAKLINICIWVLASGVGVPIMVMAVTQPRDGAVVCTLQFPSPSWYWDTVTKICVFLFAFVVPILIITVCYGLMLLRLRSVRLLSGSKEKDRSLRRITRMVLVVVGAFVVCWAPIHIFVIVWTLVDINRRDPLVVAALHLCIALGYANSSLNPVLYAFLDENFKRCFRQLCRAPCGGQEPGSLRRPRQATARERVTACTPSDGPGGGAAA
T1 sequence (P35372 whole entry): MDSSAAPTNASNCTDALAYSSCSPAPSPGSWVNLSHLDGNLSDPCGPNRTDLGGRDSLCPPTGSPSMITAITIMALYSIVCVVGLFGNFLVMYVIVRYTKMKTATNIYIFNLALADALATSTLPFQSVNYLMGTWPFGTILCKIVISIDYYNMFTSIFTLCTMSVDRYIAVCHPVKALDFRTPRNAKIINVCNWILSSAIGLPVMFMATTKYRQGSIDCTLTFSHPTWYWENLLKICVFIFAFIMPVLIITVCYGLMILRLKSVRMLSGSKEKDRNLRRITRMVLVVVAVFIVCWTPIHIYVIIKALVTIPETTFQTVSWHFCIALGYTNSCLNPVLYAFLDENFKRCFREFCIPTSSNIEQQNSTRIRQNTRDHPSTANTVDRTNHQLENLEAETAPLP

One may read the Ki as the equilibrium dissociation constant of an inhibitor or competing ligand from its target. High values mean weaker binding, low ones tighter binding. As to `NC(=O)[C@@H]1CCCN1C(=O)[C@H](Cc1ccccc1)NC(=O)[C@H]1CC(F)(F)CN1C(=O)[C@@H](N)Cc1ccc(O)cc1`, the outcome (at Mu-type opioid receptor [1]; in data set [2]; in data set [3]) was inactive. The Retention_time in [4] came out at 14.1 min. The Ki (at Mu-type opioid receptor [5]; in [6]; in [7]) was over 1000 nM in each case.
One may read the EC50 as the midpoint of the concentration-response curve. Consider `NC(=O)[C@H]1CC(F)(F)CN1C(=O)[C@H](Cc1ccccc1)NC(=O)[C@@H]1CC(F)(F)CN1C(=O)[C@@H](N)Cc1ccc(O)cc1`, for which the EC50 was 4.68 nM on Mu-type opioid receptor [8] and 813 nM in data set [9]. For the same molecule, the result in [2] was inactive. The Intrinsic activity in [10] came to 0.84. Further, the Retention_time in data set [4] stood at 14.99 min. For the same molecule, the inhibition constant (Ki) on Mu-type opioid receptor [5] is 0.37 nM; in data set [6], over 1000 nM; in data set [7], 386 nM.
For the molecule `NC(=O)[C@@H]1CCCN1C(=O)[C@H](Cc1ccccc1)NC(=O)[C@@H]1CCCN1C(=O)[C@@H](N)Cc1ccc(O)cc1` [MORPHICEPTIN] (H-YPFP-NH2), the EC50 at Mu-type opioid receptor [8] is 741 nM. The outcome in data set [2] and in [3] was inactive. In addition, the Ki at Mu-type opioid receptor [5] was 36.4 nM; in [6], over 1000 nM; in [7], over 1000 nM.
In the case of `NC(=O)[C@H]1CC(F)(F)CN1C(=O)[C@H](Cc1ccccc1)NC(=O)[C@@H]1CCCN1C(=O)[C@@H](N)Cc1ccc(O)cc1`, the EC50 on Mu-type opioid receptor [8] is 20.4 nM. Also, in data set [2], the outcome was inactive. In data set [4], this molecule gave a Retention_time of 14.22 min. Also, the Ki at Mu-type opioid receptor [5] was 13.3 nM; in data set [6], over 1000 nM; in [7], over 1000 nM.
For `CC1(C)SSC(C)(C)[C@@H](NC(=O)[C@@H](N)Cc2ccc(O)cc2)C(=O)NCC(=O)N[C@@H](Cc2ccccc2)C(=O)N[C@H]1C(=O)O`, the outcome in [3] was inactive.
Same read-out and setting: the same measure for `C[C@H](NC(=O)[C@@H](N)Cc1ccc(O)cc1)C(=O)N[C@@H](Cc1ccccc1)C(=O)NCC(=O)N[C@@H](Cc1ccc(O)cc1)C(=O)N1CCC[C@H]1C(=O)N[C@@H](CO)C(N)=O`: “inactive”.
Regarding `NC(=O)[C@@H]1CC(F)(F)CN1C(=O)[C@H](Cc1ccccc1)NC(=O)[C@@H]1CC(F)(F)CN1C(=O)[C@@H](N)Cc1ccc(O)cc1`, on Mu-type opioid receptor [8], the EC50 was 398 nM. Further, the outcome in data set [2] and in data set [3] was inactive. This molecule came in with a Retention_time in data set [4] of 14.56 min. The Ki was 106 nM at Mu-type opioid receptor [5], over 1000 nM in data set [6] and over 1000 nM in [7].
